From ChEMBL document CHEMBL3576819, “Design, synthesis, biological evaluation and molecular docking studies of phenylpropanoid derivatives as potent anti-hepatitis B virus agents” (Eur J Med Chem, 2015)

Columns and labels:
Hepatitis B virus [1] = assay: Antiviral activity against Hepatitis B virus infected in human HepG2.2.15 cells assessed as inhibition of HBsAg secretion at 75 uM after 6 days by ELISA; assay type: functional; settings: HepG2 2.2.15, 144 h
How it was run: (§1)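 HepG2.2.15 cells (MEM, 10% FBS, 380 µg/ml G418) seeded at 1×10^5 cells/ml, held 24 h at 37 °C, then treated with various drug concentrations; medium with drug renewed every 3 d for up to 9 d. Culture medium sampled on days 3, 6 and 9, stored at -20 °C, and assayed for secreted antigen. Lamivudine as positive control; IC50 = 50% inhibition of secretion; means of at least two experiments.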

Hepatitis B virus [2] = assay: Antiviral activity against Hepatitis B virus infected in human HepG2.2.15 cells assessed as inhibition of HBsAg secretion at 37.5 uM after 3 days by ELISA; assay type: functional; settings: HepG2 2.2.15, 72 h; how it was run: as §1
Hepatitis B virus [3] = assay: Antiviral activity against Hepatitis B virus infected in human HepG2.2.15 cells assessed as inhibition of HBsAg secretion at 150 uM after 3 days by ELISA; assay type: functional; settings: HepG2 2.2.15, 72 h; how it was run: as §1
Hepatitis B virus [4] = assay: Antiviral activity against Hepatitis B virus infected in human HepG2.2.15 cells assessed as inhibition of HBsAg secretion at 300 uM after 9 days by ELISA; assay type: functional; settings: HepG2 2.2.15, 216 h; how it was run: as §1
Hepatitis B virus [5] = assay: Antiviral activity against Hepatitis B virus infected in human HepG2.2.15 cells assessed as inhibition of HBsAg secretion at 150 uM after 6 days by ELISA; assay type: functional; settings: HepG2 2.2.15, 144 h; how it was run: as §1
Hepatitis B virus [6] = assay: Antiviral activity against Hepatitis B virus infected in human HepG2.2.15 cells assessed as inhibition of HBsAg secretion at 37.5 uM after 9 days by ELISA; assay type: functional; settings: HepG2 2.2.15, 216 h; how it was run: as §1
Hepatitis B virus [7] = assay: Antiviral activity against Hepatitis B virus infected in human HepG2.2.15 cells assessed as cell survival at 150 uM after 9 days (reference value: 100%); assay type: functional; settings: HepG2 2.2.15, 216 h
How it was run: (§2)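 HepG2.2.15 cells (MEM, 10% FBS, 380 µg/ml G418, 37 °C, 5% CO2) seeded at 1×10^5 cells/ml, cultured 24 h, then exposed to various drug concentrations; drug-containing medium renewed every 3 d. OD read at 450 nm after 9 days; percent cell death calculated; CC50 = concentration killing 50% of cells. Means of at least two experiments.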

Hepatitis B virus [8] = assay: Antiviral activity against Hepatitis B virus infected in human HepG2.2.15 cells assessed as inhibition of HBeAg secretion at 75 uM after 6 days by ELISA; assay type: functional; settings: HepG2 2.2.15, 144 h; how it was run: as §1
Hepatitis B virus [9] = assay: Antiviral activity against Hepatitis B virus infected in human HepG2.2.15 cells assessed as inhibition of HBsAg secretion at 75 uM after 9 days by ELISA; assay type: functional; settings: HepG2 2.2.15, 216 h; how it was run: as §1
[10] = Selectivity index, ratio of CC50 for human HepG2.2.15 cells to IC50 for Hepatitis B virus infected in human HepG2.2.15 cells assessed as inhibition of HBeAg secretion; assay type: functional
How it was run: (§3)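 Selectivity index computed as CC50/IC50, with CC50 from cell death of HepG2.2.15 cells after 9 days of treatment (OD 450 nm) and IC50 from 50% inhibition of HBeAg or HBsAg secretion in the same cells; medium with drug renewed every 3 d.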

Hepatitis B virus [11] = assay: Antiviral activity against Hepatitis B virus infected in human HepG2.2.15 cells assessed as inhibition of HBeAg secretion by ELISA; assay type: functional, organism-based; settings: HepG2 2.2.15; how it was run: as §1
[12] = Selectivity index, ratio of CC50 for human HepG2.2.15 cells to IC50 for Hepatitis B virus infected in human HepG2.2.15 cells assessed as inhibition of HBsAg secretion; assay type: functional; how it was run: as §3
Hepatitis B virus [13] = assay: Antiviral activity against Hepatitis B virus infected in human HepG2.2.15 cells assessed as inhibition of HBeAg secretion at 37.5 uM after 9 days by ELISA; assay type: functional; settings: HepG2 2.2.15, 216 h; how it was run: as §1
Hepatitis B virus [14] = assay: Antiviral activity against Hepatitis B virus infected in human HepG2.2.15 cells assessed as inhibition of HBsAg secretion by ELISA; assay type: functional, organism-based; settings: HepG2 2.2.15; how it was run: as §1
Hepatitis B virus [15] = assay: Antiviral activity against Hepatitis B virus infected in human HepG2.2.15 cells assessed as inhibition of HBeAg secretion at 300 uM after 9 days by ELISA; assay type: functional; settings: HepG2 2.2.15, 216 h; how it was run: as §1
Hepatitis B virus [16] = assay: Antiviral activity against Hepatitis B virus infected in human HepG2.2.15 cells assessed as inhibition of HBsAg secretion at 75 uM after 3 days by ELISA; assay type: functional; settings: HepG2 2.2.15, 72 h; how it was run: as §1
Hepatitis B virus [17] = assay: Antiviral activity against Hepatitis B virus infected in human HepG2.2.15 cells assessed as inhibition of HBeAg secretion at 75 uM after 9 days by ELISA; assay type: functional; settings: HepG2 2.2.15, 216 h; how it was run: as §1
Hepatitis B virus [18] = assay: Antiviral activity against Hepatitis B virus infected in human HepG2.2.15 cells assessed as cell survival at 37.5 uM after 9 days (reference value: 100%); assay type: functional; settings: HepG2 2.2.15, 216 h; how it was run: as §2
Hepatitis B virus [19] = assay: Antiviral activity against Hepatitis B virus infected in human HepG2.2.15 cells assessed as inhibition of HBeAg secretion at 300 uM after 6 days by ELISA; assay type: functional; settings: HepG2 2.2.15, 144 h; how it was run: as §1
Hepatitis B virus [20] = assay: Antiviral activity against Hepatitis B virus infected in human HepG2.2.15 cells assessed as inhibition of HBeAg secretion at 150 uM after 3 days by ELISA; assay type: functional; settings: HepG2 2.2.15, 72 h; how it was run: as §1
Hepatitis B virus [21] = assay: Antiviral activity against Hepatitis B virus infected in human HepG2.2.15 cells assessed as inhibition of HBeAg secretion at 150 uM after 6 days by ELISA; assay type: functional; settings: HepG2 2.2.15, 144 h; how it was run: as §1
Hepatitis B virus [22] = assay: Antiviral activity against Hepatitis B virus infected in human HepG2.2.15 cells assessed as cell survival at 75 uM after 9 days (reference value: 100%); assay type: functional; settings: HepG2 2.2.15, 216 h; how it was run: as §2
Hepatitis B virus [23] = assay: Antiviral activity against Hepatitis B virus infected in human HepG2.2.15 cells assessed as inhibition of HBsAg secretion at 37.5 uM after 6 days by ELISA; assay type: functional; settings: HepG2 2.2.15, 144 h; how it was run: as §1
Hepatitis B virus [24] = assay: Antiviral activity against Hepatitis B virus infected in human HepG2.2.15 cells assessed as inhibition of HBeAg secretion at 75 uM after 3 days by ELISA; assay type: functional; settings: HepG2 2.2.15, 72 h; how it was run: as §1
Hepatitis B virus [25] = assay: Antiviral activity against Hepatitis B virus infected in human HepG2.2.15 cells assessed as inhibition of HBsAg secretion at 150 uM after 9 days by ELISA; assay type: functional; settings: HepG2 2.2.15, 216 h; how it was run: as §1
Hepatitis B virus [26] = assay: Antiviral activity against Hepatitis B virus infected in human HepG2.2.15 cells assessed as inhibition of HBsAg secretion at 300 uM after 3 days by ELISA; assay type: functional; settings: HepG2 2.2.15, 72 h; how it was run: as §1
Hepatitis B virus [27] = assay: Antiviral activity against Hepatitis B virus infected in human HepG2.2.15 cells assessed as inhibition of HBeAg secretion at 37.5 uM after 6 days by ELISA; assay type: functional; settings: HepG2 2.2.15, 144 h; how it was run: as §1
Hepatitis B virus [28] = assay: Antiviral activity against Hepatitis B virus infected in human HepG2.2.15 cells assessed as cell survival at 300 uM after 9 days (reference value: 100%); assay type: functional; settings: HepG2 2.2.15, 216 h; how it was run: as §2
Hepatitis B virus [29] = assay: Antiviral activity against Hepatitis B virus infected in human HepG2.2.15 cells assessed as inhibition of HBeAg secretion at 150 uM after 9 days by ELISA; assay type: functional; settings: HepG2 2.2.15, 216 h; how it was run: as §1
[30] = Cytotoxicity against human HepG2.2.15 cells assessed as cell death after 9 days by MTT assay; assay type: cell-based, HepG2 2.2.15; how it was run: as §2
Hepatitis B virus [31] = assay: Antiviral activity against Hepatitis B virus infected in human HepG2.2.15 cells assessed as inhibition of HBeAg secretion at 300 uM after 3 days by ELISA; assay type: functional; settings: HepG2 2.2.15, 72 h; how it was run: as §1
Hepatitis B virus [32] = assay: Antiviral activity against Hepatitis B virus infected in human HepG2.2.15 cells assessed as inhibition of HBsAg secretion at 300 uM after 6 days by ELISA; assay type: functional; settings: HepG2 2.2.15, 144 h; how it was run: as §1
Hepatitis B virus [33] = assay: Antiviral activity against Hepatitis B virus infected in human HepG2.2.15 cells assessed as inhibition of HBeAg secretion at 37.5 uM after 3 days by ELISA; assay type: functional; settings: HepG2 2.2.15, 72 h; how it was run: as §1

Row | SMILES | inhibition at 75 µM (Hepatitis B virus [1]) [%] | inhibition at 37.5 µM (Hepatitis B virus [2]) [%] | inhibition at 150 µM (Hepatitis B virus [3]) [%] | inhibition at 300 µM (Hepatitis B virus [4]) [%] | inhibition at 150 µM (Hepatitis B virus [5]) [%] | inhibition at 37.5 µM (Hepatitis B virus [6]) [%] | viability at 150 µM (Hepatitis B virus [7]) [%] | inhibition at 75 µM (Hepatitis B virus [8]) [%] | inhibition at 75 µM (Hepatitis B virus [9]) [%] | Ratio CC50/IC50 [10] | IC50 (Hepatitis B virus [11]) [µM] | Ratio CC50/IC50 [12] | inhibition at 37.5 µM (Hepatitis B virus [13]) [%] | IC50 (Hepatitis B virus [14]) [µM] | inhibition at 300 µM (Hepatitis B virus [15]) [%] | inhibition at 75 µM (Hepatitis B virus [16]) [%] | inhibition at 75 µM (Hepatitis B virus [17]) [%] | viability at 37.5 µM (Hepatitis B virus [18]) [%] | inhibition at 300 µM (Hepatitis B virus [19]) [%] | inhibition at 150 µM (Hepatitis B virus [20]) [%] | further results
1 | COc1cc(/C=C/C(=O)O/N=C/c2cccs2)cc(OC)c1OC | 30.6 | 17.1 | 35.6 | 57.7 | 44.4 | 24.8 | 92.6 | 20.9 | 30.9 | 4.1 | 209 | 4.36 | 20.6 | 197 | 55.1 | 26.3 | 31.6 | 100 | 33.1 | 11.3 | inhibition at 150 µM (Hepatitis B virus [21]): 28.2%; viability at 75 µM (Hepatitis B virus [22]): 93.4%; inhibition at 37.5 µM (Hepatitis B virus [23]): 21.9%; inhibition at 75 µM (Hepatitis B virus [24]): 8.64%; inhibition at 150 µM (Hepatitis B virus [25]): 46.4%; inhibition at 300 µM (Hepatitis B virus [26]): 44.7%; inhibition at 37.5 µM (Hepatitis B virus [27]): 17.1%; viability at 300 µM (Hepatitis B virus [28]): 79.9%; inhibition at 150 µM (Hepatitis B virus [29]): 46.3%; CC50 at 216 h [30]: 857 µM; inhibition at 300 µM (Hepatitis B virus [31]): 15.3%; inhibition at 300 µM (Hepatitis B virus [32]): 56%
2 | COc1ccc(/C=C/C(=O)O/N=C/c2cccs2)cc1OC | 29.6 | 17.4 | 40.7 | 55 | 41.2 | 20.5 | 98.7 | 15.3 | 29.3 | 1.52 | 378 | 2.51 | 18.6 | 229 | 52.3 | 28.4 | 22.6 | 114 | 35.4 | 11.8 | inhibition at 37.5 µM (Hepatitis B virus [33]): 0.63%; inhibition at 150 µM (Hepatitis B virus [21]): 20.4%; viability at 75 µM (Hepatitis B virus [22]): 101%; inhibition at 37.5 µM (Hepatitis B virus [23]): 19.8%; inhibition at 75 µM (Hepatitis B virus [24]): 7.04%; inhibition at 150 µM (Hepatitis B virus [25]): 42.8%; inhibition at 300 µM (Hepatitis B virus [26]): 47.6%; inhibition at 37.5 µM (Hepatitis B virus [27]): 8.58%; viability at 300 µM (Hepatitis B virus [28]): 97.7%; inhibition at 150 µM (Hepatitis B virus [29]): 26.9%; CC50 at 216 h [30]: 574 µM; inhibition at 300 µM (Hepatitis B virus [31]): 14.3%; inhibition at 300 µM (Hepatitis B virus [32]): 52.6%
